From ChEMBL document CHEMBL1148425, “New fatty acid oxidation inhibitors with increased potency lacking adverse metabolic and electrophysiological properties” (Bioorg Med Chem Lett, 2004) come the findings set out here.

SMILES strings stand for the structures. pIC50: −log10 of the molar value.

Series [1] is described as follows: Clearance of compound in rat after 1 mg/kg i.v. administration. Type of series: ADME, organism-based. More on the design: dose 1 mg/kg, route intravenous. Particulars: plasma, iv, read-out: Clp.
Series [2] is described as follows: Volume of distribution of compound in rat after 1 mg/kg i.v. administration. It is filed as ADME, organism-based. More on the design: dose 1 mg/kg, route intravenous. Particulars: in vivo, iv, read-out: Vdss.
Series [3] is described as follows: Oral bioavailability in rat (dose 2 mg/kg). Type of series: ADME, organism-based. Particulars: in vivo.
Series [4] in a line: Total concentration in rat after 1 mg/kg i.v. administration in 24 hours. It is filed as ADME, organism-based. More on the design: dose 1 mg/kg, route intravenous. Particulars: in vivo, iv.
Series [5] is described as follows: Total concentration in rat after 2 mg/kg peroral administration in 24 hours. Type of series: ADME, organism-based. Set-up: dose 2 mg/kg, route oral. As to conditions: in vivo, po.
Series [6] in a line: Metabolic stability (% remaining at 30 mins) in human S9. Type of series: ADME. Particulars: human S9 fraction. An outline of the steps:
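Incubated 30 min with human liver S9 (2 mg/mL protein, NADH added), n=2. Reported as % parent remaining.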

Series [7] is described as follows: Maximum concentration in rat after 2 mg/kg peroral administration. Set-up: dose 2 mg/kg, route oral. It is filed as ADME, organism-based. As to conditions: in vivo, po.
The nature of series [8]: Time to reach maximum concentration in rat after 2 mg/kg peroral administration. It is filed as ADME, organism-based. Set-up: dose 2 mg/kg, route oral. As to conditions: in vivo, po.
A short description of series [9]: Half life in rat after 1 mg/kg i.v. administration. As to conditions: in vivo, iv. More on the design: dose 1 mg/kg, route intravenous. It is filed as ADME, organism-based.
Series [10] in a line: Half life in rat after 2 mg/kg peroral administration. It is filed as ADME, organism-based. More on the design: dose 2 mg/kg, route oral. Particulars: in vivo, po.
The species entered for series [11] is Cavia porcellus. As to the kind of experiment: Electrophysiological effect on isolated guinea pig heart as change in coronary perfusion pressure at 3 uM. Type of series: functional.
The species entered for series [12] is Cavia porcellus. The experiment in a line: Electrophysiological effect on isolated guinea pig heart as change in H-V interval at 3 uM. Type of series: functional.
For series [13], the species on record is Cavia porcellus. As to the kind of experiment: Electrophysiological effect on isolated guinea pig heart as change in S-H interval at 3 uM. It is filed as functional.
Another series addresses Cytochrome P450 3A4 (Homo sapiens, UniProt P08684). As to the kind of experiment: Inhibition of human cytochrome P450 3A4.
The target of a further series is T1, Cytochrome P450 1A2 (Homo sapiens, UniProt P05177).
T1 sequence (P05177 whole entry): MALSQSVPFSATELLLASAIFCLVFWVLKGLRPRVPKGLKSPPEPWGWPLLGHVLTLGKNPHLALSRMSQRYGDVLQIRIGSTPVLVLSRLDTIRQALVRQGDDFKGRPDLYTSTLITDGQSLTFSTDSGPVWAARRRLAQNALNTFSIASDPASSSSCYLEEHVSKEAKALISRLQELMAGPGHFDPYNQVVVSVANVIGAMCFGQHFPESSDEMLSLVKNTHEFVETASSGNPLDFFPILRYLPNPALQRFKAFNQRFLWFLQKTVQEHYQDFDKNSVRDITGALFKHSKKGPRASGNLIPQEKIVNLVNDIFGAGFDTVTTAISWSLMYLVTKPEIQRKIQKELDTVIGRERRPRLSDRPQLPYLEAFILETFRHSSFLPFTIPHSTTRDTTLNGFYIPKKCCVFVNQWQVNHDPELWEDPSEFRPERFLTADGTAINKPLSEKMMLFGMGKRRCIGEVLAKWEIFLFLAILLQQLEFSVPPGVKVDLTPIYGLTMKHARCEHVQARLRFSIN
The experiment in a line: Inhibition of human cytochrome P450 1A2.

The next series deals with Cytochrome P450 2C9 (Homo sapiens, UniProt P11712). The experiment in a line: Inhibition of cytochrome P450 2C9 (human).
Chain of Cytochrome P450 2C9 (P11712 whole entry): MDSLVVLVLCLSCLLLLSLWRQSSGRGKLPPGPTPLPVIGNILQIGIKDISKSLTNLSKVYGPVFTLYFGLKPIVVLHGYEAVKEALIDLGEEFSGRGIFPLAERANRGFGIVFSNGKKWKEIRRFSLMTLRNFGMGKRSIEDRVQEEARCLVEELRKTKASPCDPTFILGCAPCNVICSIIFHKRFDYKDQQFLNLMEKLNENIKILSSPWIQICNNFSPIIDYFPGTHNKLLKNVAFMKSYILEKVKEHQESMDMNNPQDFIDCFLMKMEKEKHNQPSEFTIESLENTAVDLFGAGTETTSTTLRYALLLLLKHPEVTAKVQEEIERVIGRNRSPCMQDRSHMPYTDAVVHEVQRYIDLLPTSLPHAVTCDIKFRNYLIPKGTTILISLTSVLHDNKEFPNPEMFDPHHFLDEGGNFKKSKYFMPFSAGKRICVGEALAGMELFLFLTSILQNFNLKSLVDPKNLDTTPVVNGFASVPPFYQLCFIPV

Chain of Cytochrome P450 3A4 (P08684 whole entry): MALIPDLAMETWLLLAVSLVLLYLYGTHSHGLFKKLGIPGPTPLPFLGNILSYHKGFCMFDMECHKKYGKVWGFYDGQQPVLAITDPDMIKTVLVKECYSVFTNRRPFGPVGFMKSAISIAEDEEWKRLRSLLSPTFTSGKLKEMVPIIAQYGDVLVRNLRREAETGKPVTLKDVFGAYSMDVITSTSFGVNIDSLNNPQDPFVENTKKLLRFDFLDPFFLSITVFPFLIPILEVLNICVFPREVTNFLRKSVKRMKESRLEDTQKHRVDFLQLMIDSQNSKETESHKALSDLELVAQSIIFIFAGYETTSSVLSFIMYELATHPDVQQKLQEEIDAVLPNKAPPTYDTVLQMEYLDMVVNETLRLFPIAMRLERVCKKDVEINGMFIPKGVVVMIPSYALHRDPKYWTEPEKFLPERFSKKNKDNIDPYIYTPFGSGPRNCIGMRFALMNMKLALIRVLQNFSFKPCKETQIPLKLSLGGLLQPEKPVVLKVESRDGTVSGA

Consider `Cc1nc2cc(OC[C@H](O)CN3CCN(CC(=O)Nc4c(C)cccc4C)CC3)ccc2s1`, for which, in [1], the clearance stood at 54.5 mL/min/kg. Besides, the Vd in series [2] was found to be 6.2 L/kg. Besides, the bioavailability in [3] came out at 19.5%. The results for the exposure (AUC) at 24 h in series [4] and in series [5] were 313 ng·h/mL and 61.1 ng·h/mL, respectively. The molecule further gave a fraction remaining at 0.5 h in series [6] of 50%. This molecule also came in with a Cmax in [7] of 26.1 ng/mL. Moreover, the Tmax in series [8] is 49.8 min. Besides, the half-life is 84 min in [9] and 72 min in series [10]. Also, in the series filed under Cavia porcellus [11], the “Delta CPP” value is given as -8 mmHg. Further, the “Delta H-V” value in the series filed under Cavia porcellus [12] is 4 ms. The “Delta S-H” value in the series filed under Cavia porcellus [13] stood at 3 ms. In addition, the pIC50 against Cytochrome P450 3A4 was 4.64; against Cytochrome P450 1A2, below 4.00; on Cytochrome P450 2C9, below 4.00.
